# Hits are enriched below; roughly 5.4% of the tested compounds scored in any of these assays.
# SKKanGAS inh: inhibitors of SKKanGAS S. pyogenes growth in kanamycin (SK-promoter or general growth effect) | AID 1662 | 1.3% of 300,000 active | inhibition, % at 7.5 µM | BacTiter-Glo, 6 h;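 active = mean replicate score, as percent of positive control median, at least 50; inconclusive = mean below 50 but one replicate at or above 50; inactive = mean and every replicate below 50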;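 note: strain carries kanamycin resistance gene driven by streptokinase promoter and grows in 40 µg/ml kanamycin; loss of luminescence reflects streptokinase promoter inhibition or plain growth inhibition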
# CSC inhib: blocks cancer stem cells | AID 2717 | cancer stem cell-like cells viability, luminescence | inhibition, % at 7.5 µM | 1.1% of 300,000 active; in the data active = inhibition above about 75%; inconclusive = no clear call, values can overlap the other calls; tested in HMLE shEcad cells
# Mdm2 MdmX PPI: human Mdm2/MdmX binding inhibition; O15151+Q00987; SaOS-2 split-luciferase Mdm2/MdmX complementation, luminescence; inhibition, % at 8 µM; 3% of 330,000 active; AID 485346;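 active = inhibition of at least 50% at 8 µM in the primary screen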
# Target sequence (O15151 whole entry, looked up): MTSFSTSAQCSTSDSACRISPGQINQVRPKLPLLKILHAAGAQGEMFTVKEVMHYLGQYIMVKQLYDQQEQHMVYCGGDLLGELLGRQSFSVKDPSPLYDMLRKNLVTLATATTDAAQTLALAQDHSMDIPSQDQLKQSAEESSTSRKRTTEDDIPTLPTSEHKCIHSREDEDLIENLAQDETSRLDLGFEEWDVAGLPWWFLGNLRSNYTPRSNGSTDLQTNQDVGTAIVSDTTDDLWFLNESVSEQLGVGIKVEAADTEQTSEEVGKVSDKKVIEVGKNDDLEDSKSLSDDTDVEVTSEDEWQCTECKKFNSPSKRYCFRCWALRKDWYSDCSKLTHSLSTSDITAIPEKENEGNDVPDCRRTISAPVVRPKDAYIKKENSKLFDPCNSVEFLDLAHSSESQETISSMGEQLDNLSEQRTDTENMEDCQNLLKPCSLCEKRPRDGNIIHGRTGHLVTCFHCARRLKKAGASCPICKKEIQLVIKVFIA
# Target sequence (Q00987 whole entry, looked up): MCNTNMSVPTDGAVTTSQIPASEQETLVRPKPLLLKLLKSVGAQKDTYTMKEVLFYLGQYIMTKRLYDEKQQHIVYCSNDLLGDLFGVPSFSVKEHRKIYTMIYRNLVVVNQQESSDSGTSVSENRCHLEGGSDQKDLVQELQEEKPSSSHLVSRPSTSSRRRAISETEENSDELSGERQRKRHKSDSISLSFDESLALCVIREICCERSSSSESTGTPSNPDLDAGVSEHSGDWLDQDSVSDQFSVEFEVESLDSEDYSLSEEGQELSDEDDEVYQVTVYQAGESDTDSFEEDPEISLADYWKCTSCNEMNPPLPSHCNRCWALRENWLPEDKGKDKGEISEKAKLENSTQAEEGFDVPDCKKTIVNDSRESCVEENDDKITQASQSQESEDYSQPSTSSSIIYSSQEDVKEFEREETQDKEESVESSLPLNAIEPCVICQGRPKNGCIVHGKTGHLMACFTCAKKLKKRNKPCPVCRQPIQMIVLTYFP
# T cruzi inh: T. cruzi replication inhibition; T. cruzi beta-gal in NIH3T3, luminescence, 90 h; inhibition, % (no concentration beside the values); 1.4% of 300,000 active;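 active = mean inhibition across valid replicates above about 55%, limit read from the data; inconclusive = mean below that limit but half or more replicates reach it; inactive = mean below it, under half of replicates reach it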;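 note: signal also drops with host cell toxicity which is not excluded here; higher percent means less beta-gal luminescence so fewer parasites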
#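 Assay system: NIH/3T3 fibroblasts plus reporter T. cruzi. Amount: NIH/3T3 cells, 5,000 per well. Buffer or medium: DMEM, 2% fetal bovine serum. Doses: compound pinned at 50 nL/well, DMSO. Schedule: ≥90 h infection period, 3 h prior cell attachment. Signal: luminescent β-galactosidase signal after 60 min lysis. Read-out: parasite load inhibition, %.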
# aSyn 5UTR inh: 5' untranslated region of α-synuclein, MLPCN primary screen. alpha-synuclein 5'UTR reporter, inhibitor activity. inhibition, % (tested at 7.5 µM). 0.82% of 300,000 active; in the data active = inhibition above about 60%; inconclusive = no clear call, values can overlap the other calls;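 note: H4 neuroglioblastoma cells stably carrying SNCA 5'UTR luciferase fusion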
# Hits are given with their value; . = inactive; ? = inconclusive; / = no result given; ! = a repeat was not active.
SMILES,SKKanGAS inh,CSC inhib,Mdm2 MdmX PPI,T cruzi inh,aSyn 5UTR inh
Nc1nc(-c2ccccn2)nc(N)c1Cc1ccccc1F,79,.,.,82,.
O=C(Cc1ccc([N+](=O)[O-])cc1)N/N=C/c1ccc([N+](=O)[O-])o1,?,.,.,107.2,88.7
CC(Oc1cccnc1[N+](=O)[O-])C(=O)Nc1ccc(Cl)cn1 (centres undefined),/,.,.,/,/
O=C(CN1C(=O)NC2(CCCC2)C1=O)OCC(=O)c1cccc(Cl)c1,/,/,.,/,/
NC(=O)C1CCN(c2oc(/C=C/c3ccccc3)nc2S(=O)(=O)c2ccccc2)CC1,.,.,.,.,.
CCOC(=O)C1CCN(C(=O)Cn2nc(CC)n3cccc3c2=O)CC1,.,.,.,.,.
O=C(N/N=C/c1ccc([N+](=O)[O-])o1)c1ccccc1-n1cccc1,.,.,.,67.3,.
COCCN(CC(=O)NC1CCCCC1)C(=O)/C=C/C(=O)c1ccc(OC)cc1O,.,/,/,.,79
O=C(NC(=S)N1CCN(C(c2ccccc2)c2ccccc2)CC1)c1ccc(S(=O)(=O)N2CCOCC2)cc1,66,.,.,.,.
COc1ccc(CCN2CC(C(=O)NCCc3ccccc3C)CCC2=O)cc1 (centres undefined),.,/,.,.,.
CCCCCCCC(=O)NNC(=O)c1c(O)c2ccccc2n(CCC)c1=O,111,.,.,.,.
Cc1ccccc1CN1[C@@H]2c3ccccc3C[C@@H]2OCCS1(=O)=O,.,.,.,.,.
Cc1ccc(Cl)cc1NC(=O)NCc1cccnc1,.,.,.,.,.
Oc1ccc(Br)cc1/C=N/NC(=S)NCCc1ccccc1,90,105,.,.,.
N=c1c(S(=O)(=O)c2ccc(Br)cc2)cc2c(=O)n3ccccc3nc2n1C1CCCCC1,.,.,.,.,.
CCc1ccc2[nH]c(=O)c(CN(Cc3ccccc3OC)C(=O)Nc3ccccc3OC)cc2c1,.,.,.,62,.
Cc1cccnc1NC(=O)CCC(=O)c1cccs1,/,/,.,/,/
CN1CCN(c2ccc(S(=O)(=O)N3CCCCC3)cc2NC(=O)COc2ccc(F)cc2)CC1,.,.,.,64,.
O=C(COc1ccc2ccccc2c1)Nc1ccc2c3c(cccc13)CC2,.,.,.,.,.
CN1CCC(OC(=O)c2ccc(Cl)cc2Cl)CC1,.,.,.,58,.
Cc1ccc(-c2cc(C(=O)N/N=C/c3c(C)nn(-c4ccccc4)c3C)[nH]n2)cc1,.,/,/,.,66
CCCNC(=O)c1ccc(N2CCC3(CC2)CC(c2cccc(Br)c2)=NO3)c(NC(=O)c2ccccc2)c1,.,.,.,57,.
COc1ccc2cc(CN(Cc3cccnc3)Cc3nnnn3Cc3ccccc3)c(=O)[nH]c2c1,.,.,.,62.2,.
Cc1ccc(C(=O)CSc2nnc3ccccn23)c(C)c1,.,.,.,.,.
CCN(CC)c1nc(C(F)(F)F)nc2c1nnn2Cc1ccccc1,58,.,.,.,.
SMILES,SKKanGAS inh,CSC inhib,Mdm2 MdmX PPI,T cruzi inh,aSyn 5UTR inh
N#CC1(NC(=O)COC(=O)Cn2[nH]c(=O)c3ccccc3c2=O)CCCCC1,.,/,.,.,.
O=C(Nc1nc2ccc(S(=O)(=O)N3CCCCC3)cc2s1)c1ccncc1,.,.,.,.,.
O=[N+]([O-])c1ccc(/C=N/Nc2nc(N3CCCCCC3)nc(N3CCCCCC3)n2)o1,75.1,.,.,75.6,.
CCC(NC(=O)c1ccc([N+](=O)[O-])cc1[N+](=O)[O-])c1ccccc1 (centres undefined),.,.,.,58,.
COc1c(C)cc(Br)cc1C(=O)Nc1ccccc1N1CCN(C(=O)c2ccccc2)CC1,.,.,.,66,.
COC(=O)C1=C(C(=O)OC)SC(=C2C(=S)C(C)(C)N(C(=O)CC(C)C)c3ccccc32)S1,.,.,.,.,.
Cc1cccc(NC(=O)CSCC(=O)Nc2cc(Cl)ccc2N2CCN(C)CC2)c1,.,.,.,59,.
Nc1nn(S(=O)(=O)c2ccccc2)cc1-c1cccc([N+](=O)[O-])c1,.,.,.,57,.
O=C(NC1CCN(Cc2ccccc2)CC1)c1ccccc1OCc1ccccc1Cl,.,.,.,.,.
CC1Oc2cc3oc4c(O)c(O)ccc4c(=O)c3c(O)c2C1(C)C (centres undefined),52.7,.,.,.,.
CCOC(=O)c1c(NC(C)=O)sc2c(O)cccc12,.,.,.,.,.
O=C(O)C1CCN(c2nc(-c3ccccc3)nc3c2oc2ccccc23)CC1,.,.,.,.,.
CCOC(=O)C1=C(c2ccccc2)NC(SCC(=O)Nc2ccc(C)cc2)=C(C#N)C1c1ccco1 (centres undefined),.,.,.,65,.
Cc1ccc(-c2nnc(NC(=O)c3ccco3)o2)c(C)c1,83.7,.,.,.,.
O=C(CCN1C(=O)/C(=C/c2ccccc2Cl)SC1=S)NC1=NCCS1,.,.,.,.,.
COc1ccc(/C=C2/SC(=O)N(CC(O)Cn3c4ccccc4c4ccccc43)C2=O)cc1 (centres undefined),.,.,.,.,.
CN(CC(=O)Nc1ccccc1Br)C(=O)c1cc(Cl)nc2ccccc12,/,/,.,/,/
O=C(Nc1cccc(F)c1)Nc1ccc2c(c1)OCO2,.,.,.,.,.
Cc1c(Cl)cccc1NC(=S)NCCC(c1ccccc1)c1ccccc1,79,.,.,.,.
COc1ccc(CNC(=O)CN(Cc2ccc(C)cc2)C(=O)c2csnn2)cc1,.,.,.,.,.
CCCn1c(NC(=O)c2ccc([N+](=O)[O-])o2)nc2ccccc21,.,.,.,57.8,.
CC(=O)Oc1ccccc1C(=O)N(C1CCCCC1)C1CCCCC1,.,.,.,.,.
Cc1cccc(OCC(=O)Nc2ccccc2N2CCCC2)c1C,.,79.9,.,.,.
CCCOC(=O)c1ccc(Oc2c(-c3ccc(O)cc3O)n[nH]c2C)cc1,55,117,.,.,.
COc1cc(CCCN2C(N)=NC[C@@H]2c2ccccc2)cc(OC)c1OC,.,.,.,.,.
SMILES,SKKanGAS inh,CSC inhib,Mdm2 MdmX PPI,T cruzi inh,aSyn 5UTR inh
CCOC(=O)c1c(CN(C)C)n(-c2ccc(C)cc2)c2cc(Br)c(O)cc12,100.3,.,.,.,.
O=C(Nc1ccccc1C(=O)O)c1cc(S(=O)(=O)N2CCCCC2)c(Cl)cc1Cl,.,.,.,58,.
Cc1cccc(NC(=O)c2sc(Cl)nc2-c2ccccc2)c1,67.4,.,.,.,.
Cc1noc(C)c1CSc1nc2sc(C)c(C)c2c(=O)n1C1CCCC1,?,.,.,.,.
CC(=O)c1c(C)[nH]c(C(=O)OCC(=O)Nc2cccc(S(=O)(=O)N3CCCC3)c2)c1C,.,.,.,.,.
Cc1cc(N/N=C/c2ccccc2)nc(NCc2ccccc2)n1,.,.,.,.,.
CN(C)c1ccc(/C=N/NC(=O)c2ccc3c(c2)OCO3)cc1,.,.,.,.,.
Clc1ccc(OCCCNCc2ccccc2)c2ccccc12,.,110,.,.,.
CCCOc1ccc(C(=O)N2CCN(c3ccc(N)cc3Cl)CC2)cc1,.,76.3,.,.,.

# Source: PubChem BioAssay
